Here are results for 19 compounds from ChEMBL document CHEMBL1909543, “Synthesis and biological evaluation of thio-benzodiazepines as novel small molecule inhibitors of the p53-MDM2 protein-protein interaction” (Eur J Med Chem, 2011).

One test relates to SAOS-2. The test can be described thus: Antitumor activity against p53 deficient human Saos2 cells after 72 hrs by MTT assay. It counts as functional, cell-based. Conditions: SAOS-2, 72 h. The gist of the method:
(§1)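 Cells seeded at 5-6 × 10⁴ per well and cultured 24 h, then exposed to a range of compound concentrations in triplicate wells; vehicle control 0.1% DMSO. After 72 h, MTT (5 mg/mL solution) added, plate shaken 1 min, then incubated 4 h at 37 °C. Formazan dissolved in DMSO and absorbance read at 570 nm. Drug-free wells served as blanks. IC50 = 50% growth inhibition.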

In test [1] the test system is U2OS. The experiment in a line: Antitumor activity against human U2OS cells expressing wild type p53 after 72 hrs by MTT assay. It counts as functional, cell-based. A digest of the protocol:
as §1
On the technique in general: Tetrazolium assays rely on reduction of a dye to a coloured formazan, in cell work by metabolically active cells.

Test [2] has as its target Tumour suppressor p53/oncoprotein Mdm2 (Homo sapiens, UniProt Q00987). The experiment in a line: Inhibition of Mdm2-p53 protein interaction preincubated for 1 hr by fluorescence polarization assay. (Fluorescence polarisation rises when a labelled molecule tumbles more slowly, as on binding a larger partner.)
In test [3] the test system is U2OS. The experiment in a line: Ratio of nutlin-3a IC50 to compound IC50 for human U2OS cells expressing wild type p53. Type of test: functional.

Tumour suppressor p53/oncoprotein Mdm2, sequence (P04637 whole entry): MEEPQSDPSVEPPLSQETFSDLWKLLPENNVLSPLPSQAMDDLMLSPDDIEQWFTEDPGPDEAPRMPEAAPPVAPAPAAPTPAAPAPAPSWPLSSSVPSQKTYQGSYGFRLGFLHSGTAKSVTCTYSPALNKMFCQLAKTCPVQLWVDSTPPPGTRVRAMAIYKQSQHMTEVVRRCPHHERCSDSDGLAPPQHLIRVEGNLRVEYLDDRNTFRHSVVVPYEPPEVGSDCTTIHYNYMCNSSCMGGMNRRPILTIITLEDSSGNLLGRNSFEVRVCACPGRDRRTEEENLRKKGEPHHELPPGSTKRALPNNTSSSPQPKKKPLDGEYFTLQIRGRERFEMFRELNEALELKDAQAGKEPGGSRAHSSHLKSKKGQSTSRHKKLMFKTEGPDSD
Tumour suppressor p53/oncoprotein Mdm2, sequence (Q00987 whole entry): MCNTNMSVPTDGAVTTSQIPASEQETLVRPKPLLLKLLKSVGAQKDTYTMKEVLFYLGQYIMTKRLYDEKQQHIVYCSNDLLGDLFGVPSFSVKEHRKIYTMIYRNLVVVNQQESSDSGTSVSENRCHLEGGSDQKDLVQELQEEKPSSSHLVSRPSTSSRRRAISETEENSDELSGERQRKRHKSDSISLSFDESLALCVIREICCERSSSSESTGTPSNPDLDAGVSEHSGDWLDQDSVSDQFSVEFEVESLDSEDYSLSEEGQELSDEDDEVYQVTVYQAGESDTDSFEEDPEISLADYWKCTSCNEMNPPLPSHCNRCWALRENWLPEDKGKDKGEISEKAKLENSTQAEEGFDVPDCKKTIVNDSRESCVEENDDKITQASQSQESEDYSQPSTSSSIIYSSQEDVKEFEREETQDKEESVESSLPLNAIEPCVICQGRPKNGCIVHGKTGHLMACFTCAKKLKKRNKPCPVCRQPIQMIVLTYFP

By IC50 is commonly meant the point on the concentration scale where inhibition reaches its midpoint. For orientation: Ki means the equilibrium dissociation constant of an inhibitor or competing ligand from its target. As for `COC(=O)C(c1ccc(Cl)cc1)N1C(=O)c2ccc(NCc3ccc(Br)cc3)cc2NC(=S)C1c1ccc(Cl)cc1` (configuration not stated), the IC50 with SAOS-2 was found to be 13.8 µM; in the test with U2OS [1] it was 14.7 µM. Further, the Ki in test [2] was above 100 µM.

Regarding `COC(=O)C(c1ccc(Cl)cc1)N1C(=O)c2ccccc2NC(=O)C1c1ccc(Cl)cc1` (configuration not stated), the IC50 in the test on SAOS-2 came to 5.58 µM; with U2OS [1], 13.9 µM. This compound showed a Ki in test [2] of 10.6 µM.

Consider `COC(=O)C(c1ccc(Cl)cc1)N1C(=O)c2ccccc2NC(=S)C1c1ccc(Cl)cc1` (configuration not stated), for which the IC50 with SAOS-2 was determined as 6.55 µM; in the test with U2OS [1] it was 13.7 µM. In test [2], this compound yielded a Ki of 0.52 µM.

Turning to `CCCNc1ccc2c(c1)NC(=S)C(c1ccc(Cl)cc1)N(C(C(=O)OC)c1ccc(Cl)cc1)C2=O` (configuration not stated), the IC50 in the test on SAOS-2 was 12.4 µM; in the test on U2OS [1], 91.2 µM. Besides, affinity in test [2] was put at a Ki of 1.02 µM.

As to `COC(=O)C(c1ccc(Cl)cc1)N1C(=O)c2ccc(NCc3ccccc3)cc2NC(=S)C1c1ccc(Cl)cc1` (configuration not stated), the IC50 in the test on SAOS-2 is 17.8 µM; with U2OS [1], above 100 µM. Besides, in test [2], affinity was put at a Ki of 2.26 µM.

`COC(=O)C(c1ccc(Cl)cc1)N1C(=O)c2ccc(NCc3ccc(Cl)cc3)cc2NC(=S)C1c1ccc(Cl)cc1` (configuration not stated): the IC50 amounted to 13.3 µM with SAOS-2 and 20.9 µM in the test on U2OS [1]. Further, the Ki in test [2] was above 100 µM.

Consider `COC(=O)C(c1ccc(Cl)cc1)N1C(=O)c2ccc(NCC(C)(C)C)cc2NC(=S)C1c1ccc(Cl)cc1` (configuration not stated), for which the IC50 with SAOS-2 came out at 2.19 µM; in the test on U2OS [1], 18 µM. In test [2], the Ki is above 100 µM.

With `COC(=O)C(c1ccc(Cl)cc1)N1C(=O)c2ccc(NCC(C)C)cc2NC(=S)C1c1ccc(Cl)cc1` (configuration not stated), the half-maximal inhibitory concentration (IC50) in the test on SAOS-2 is 15.7 µM; in the test on U2OS [1], above 100 µM. The Ki in test [2] is 0.32 µM.

As for `CCCCCNc1ccc2c(c1)NC(=S)C(c1ccc(Cl)cc1)N(C(C(=O)OC)c1ccc(Cl)cc1)C2=O` (configuration not stated), the figures for the IC50 with SAOS-2 and with U2OS [1] were 20.7 µM and above 100 µM, respectively. Also, the Ki in test [2] amounted to 15 µM.

In the case of `CCCCNc1ccc2c(c1)NC(=S)C(c1ccc(Cl)cc1)N(C(C(=O)OC)c1ccc(Cl)cc1)C2=O` (configuration not stated), the IC50 was 27.9 µM with SAOS-2 and above 100 µM with U2OS [1]. The compound further gave a Ki in test [2] of 49.6 µM.

Turning to `COC(=O)C(c1ccc(Cl)cc1)N1C(=O)c2ccc(NCC3CC3)cc2NC(=S)C1c1ccc(Cl)cc1` (configuration not stated), the IC50 with SAOS-2 was 19 µM; in the test on U2OS [1], above 100 µM. The same compound displayed a Ki in test [2] of 3.43 µM.

Turning to `COC(=O)C(c1ccc(Cl)cc1)N1C(=O)c2ccc(NCc3ccc(C(F)(F)F)cc3)cc2NC(=S)C1c1ccc(Cl)cc1` (configuration not stated), the IC50 was 2.87 µM in the test with SAOS-2 and 1.06 µM in the test on U2OS [1]. Further, in the test with U2OS [3], the “Ratio IC50” value was determined as 23. The same compound had a Ki in test [2] of 5.34 µM.

`COC(=O)C(c1ccc(Cl)cc1)N1C(=O)c2ccc(NCC3CCCCC3)cc2NC(=S)C1c1ccc(Cl)cc1` (configuration not stated): the IC50 with SAOS-2 was 72.2 µM; in the test on U2OS [1], above 100 µM. Further, the Ki in test [2] was above 100 µM.

In the case of `COC(=O)C(c1ccc(Cl)cc1)N1C(=O)c2ccc(NCc3ccc4ccccc4c3)cc2NC(=S)C1c1ccc(Cl)cc1` (configuration not stated), the IC50 in the test on SAOS-2 was 91.7 µM; with U2OS [1], above 100 µM. For the same compound, the Ki in test [2] was above 100 µM.

`COC(=O)C(c1ccc(Cl)cc1)N1C(=O)c2ccc(NCc3ccc(OC)cc3)cc2NC(=S)C1c1ccc(Cl)cc1` (configuration not stated): the figures for the IC50 with SAOS-2 and in the test on U2OS [1] were 88.1 µM and above 100 µM, respectively. In test [2], this compound displayed a Ki above 100 µM.

Regarding `COC(=O)C(c1ccc(Cl)cc1)N1C(=O)c2ccc(NCc3ccsc3)cc2NC(=S)C1c1ccc(Cl)cc1` (configuration not stated), the values for the IC50 in the test on SAOS-2 and in the test on U2OS [1] were 3.37 µM and above 100 µM, respectively. The same compound yielded an inhibition constant Ki in test [2] above 100 µM.

Consider `COC(=O)C(c1ccc(Cl)cc1)N1C(=O)c2ccc(NCc3ccc(F)cc3)cc2NC(=S)C1c1ccc(Cl)cc1` (configuration not stated), for which the IC50 in the test with SAOS-2 amounted to 9.81 µM; in the test with U2OS [1], 30.6 µM. Moreover, in test [2], the Ki amounted to 1.71 µM.

With `COC(=O)C(c1ccc(Cl)cc1)N1C(=O)c2ccc(NCc3ccco3)cc2NC(=S)C1c1ccc(Cl)cc1` (configuration not stated), the IC50 turned out to be 11.3 µM in the test on SAOS-2 and 48.5 µM in the test with U2OS [1]. Moreover, the Ki in test [2] worked out at 43.1 µM.

In the case of `COc1ccc(C2=N[C@@H](c3ccc(Cl)cc3)[C@@H](c3ccc(Cl)cc3)N2C(=O)N2CCNC(=O)C2)c(OC(C)C)c1` [NUTLIN-3], the values for the IC50 in the test with SAOS-2 and in the test on U2OS [1] were 54.4 µM and 24.6 µM, respectively.
